{"source": "the M2OR odorant receptor database", "data": [{"biological_target": "T1, OR2M7 (Homo sapiens) (UniProt Q8NG81)", "T1 sequence (whole entry)": "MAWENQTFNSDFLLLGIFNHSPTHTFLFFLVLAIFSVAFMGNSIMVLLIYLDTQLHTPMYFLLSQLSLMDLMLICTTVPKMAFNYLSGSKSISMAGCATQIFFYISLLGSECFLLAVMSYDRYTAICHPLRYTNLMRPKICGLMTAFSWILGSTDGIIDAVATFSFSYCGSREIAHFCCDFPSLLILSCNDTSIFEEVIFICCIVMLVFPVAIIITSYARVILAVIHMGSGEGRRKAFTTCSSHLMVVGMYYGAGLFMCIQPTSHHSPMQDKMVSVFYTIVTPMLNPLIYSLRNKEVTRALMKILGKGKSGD", "settings": "stereoisomer not certain", "outline": "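Each receptor–molecule pair is labelled responsive or non-responsive (inactive) according to whether the original authors judged the measured signal statistically different from baseline. The data were taken from the main text and supplementary material of published papers and checked for typos and inconsistencies. Assay methods differed by source, with transient luciferase assays in mammalian cell lines being common.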", "values": [{"smiles": "CCCCC(=O)O", "odorant receptor agonist call": "inactive"}, {"smiles": "CCC(C(=O)O)c1ccccc1", "note": "(configuration not stated)", "odorant receptor agonist call": "inactive"}, {"smiles": "CCC(=O)C(=O)CC", "odorant receptor agonist call": "inactive"}, {"smiles": "CCCCCC(=O)CC", "odorant receptor agonist call": "inactive"}, {"smiles": "CCCCCCC(=O)[O-].[H+]", "odorant receptor agonist call": "inactive"}, {"smiles": "CCCC(C)=O", "odorant receptor agonist call": "inactive"}, {"smiles": "CCC(=O)O", "odorant receptor agonist call": "inactive"}, {"smiles": "CCCCCCCCS", "odorant receptor agonist call": "inactive"}, {"smiles": "CC(C)=CCCC(C)CCO", "note": "(configuration not stated)", "odorant receptor agonist call": "active"}, {"smiles": "c1ccccc1", "odorant receptor agonist call": "inactive"}, {"smiles": "CCCCCCCCCS", "odorant receptor agonist call": "inactive"}, {"smiles": "CCCCCCCC(=O)[O-].[H+]", "odorant receptor agonist call": "inactive"}, {"smiles": "CCOC(=O)C(C)C", "odorant receptor agonist call": "inactive"}, {"smiles": "CCCCC(=O)CC", "odorant receptor agonist call": "inactive"}, {"smiles": "CCCCCOC(=O)CCCCC", "odorant receptor agonist call": "inactive"}, {"smiles": "CC(=O)Oc1ccccc1", "odorant receptor agonist call": "inactive"}, {"smiles": "COc1cc(C(=O)O)ccc1O", "odorant receptor agonist call": "inactive"}, {"smiles": "CCCCCCCCC(=O)O", "odorant receptor agonist call": "inactive"}, {"smiles": "CCCC(=O)C(C)=O", "odorant receptor agonist call": "inactive"}, {"smiles": "CC(=O)OCC=C(C)C", "odorant receptor agonist call": "inactive"}, {"smiles": "CCCCCCCO", "odorant receptor agonist call": "inactive"}, {"smiles": "CCCCC(C)=O", "odorant receptor agonist call": "inactive"}, {"smiles": "CCCCCCC(C)=O", "odorant receptor agonist call": "inactive"}, {"smiles": "CCCCCC1=C(C)CCC1=O", "odorant receptor agonist call": "inactive"}, {"smiles": "CCCCCCOC(C)=O", "odorant receptor agonist call": "inactive"}, {"smiles": "CCC(S)C(C)CO", "note": "(configuration not stated)", "odorant receptor agonist call": "inactive"}, {"smiles": "O=C1CCOc2ccccc21", "odorant receptor agonist call": "inactive"}]}]}
